This is an account of results in ChEMBL document CHEMBL1151228, “Three cyclooctapeptides and one glycoside from Microtoena prainiana” (J Nat Prod, 2004).

Calls of active or inactive are those of the source. The calls are words filed in the database; no cut-off is given here. Where a SMILES comes first, the peptide text is derived from it.

One experiment has as its system Human alphaherpesvirus 2. Description: Antiviral activity against HSV2 333 infected in african green monkey Vero cells assessed as virus-induced cytopathic effect at 250 ug/ml. Format: functional, organism-based. In outline: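 Vero cells infected with HSV-2 (strain 333); inhibition of viral replication read as cytopathic effect (CPE); compounds tested at 250 µg/mL; acyclovir as positive drug control.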
(In general: Protection from cytopathic effect is a common read-out in antiviral testing.)

Experiment [1] addresses Angiotensin-converting enzyme (Homo sapiens) (UniProt P12821). Put plainly: Inhibition of ACE at 1 mg/ml. The method in brief: (§1)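 ACE extract (10 µg total protein) preincubated with sample for 30 min at 37 °C. HHL substrate then added for 15 min at 37 °C. NaOH and O-phthaldialdehyde added, stopped after 10 min with HCl. His-Leu fluorescence read at ex 405/em 535 nm. % inhibition = 100×(N−S)/(N−B) against negative and blank controls. Captopril positive control; at least three determinations.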

Experiment [2] shares this target. Put plainly: Inhibition of ACE at 0.1 mg/ml. In outline:
as §1

The nature of experiment [3]: Cytotoxicity against human Lu04 cells by SRB assay. Format: functional, cell-based. The method in brief:
(§2)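 Sulforhodamine B (SRB) cytotoxicity assay on human tumour lines: breast cancer Bre04, lung cancer Lu04 and neuroma N04.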
For orientation: In SRB staining, fixed cells bind dye roughly in proportion to their protein.

Experiment [4] is described as follows: Cytotoxicity against human Bre04 cells by SRB assay. Type of experiment: functional, cell-based. In outline: as §2
The nature of experiment [5]: Cytotoxicity against human N04 cells by SRB assay. Format: functional, cell-based. The method in brief:
as §2

Sequence of Angiotensin-converting enzyme (Homo sapiens) (P12821 whole entry): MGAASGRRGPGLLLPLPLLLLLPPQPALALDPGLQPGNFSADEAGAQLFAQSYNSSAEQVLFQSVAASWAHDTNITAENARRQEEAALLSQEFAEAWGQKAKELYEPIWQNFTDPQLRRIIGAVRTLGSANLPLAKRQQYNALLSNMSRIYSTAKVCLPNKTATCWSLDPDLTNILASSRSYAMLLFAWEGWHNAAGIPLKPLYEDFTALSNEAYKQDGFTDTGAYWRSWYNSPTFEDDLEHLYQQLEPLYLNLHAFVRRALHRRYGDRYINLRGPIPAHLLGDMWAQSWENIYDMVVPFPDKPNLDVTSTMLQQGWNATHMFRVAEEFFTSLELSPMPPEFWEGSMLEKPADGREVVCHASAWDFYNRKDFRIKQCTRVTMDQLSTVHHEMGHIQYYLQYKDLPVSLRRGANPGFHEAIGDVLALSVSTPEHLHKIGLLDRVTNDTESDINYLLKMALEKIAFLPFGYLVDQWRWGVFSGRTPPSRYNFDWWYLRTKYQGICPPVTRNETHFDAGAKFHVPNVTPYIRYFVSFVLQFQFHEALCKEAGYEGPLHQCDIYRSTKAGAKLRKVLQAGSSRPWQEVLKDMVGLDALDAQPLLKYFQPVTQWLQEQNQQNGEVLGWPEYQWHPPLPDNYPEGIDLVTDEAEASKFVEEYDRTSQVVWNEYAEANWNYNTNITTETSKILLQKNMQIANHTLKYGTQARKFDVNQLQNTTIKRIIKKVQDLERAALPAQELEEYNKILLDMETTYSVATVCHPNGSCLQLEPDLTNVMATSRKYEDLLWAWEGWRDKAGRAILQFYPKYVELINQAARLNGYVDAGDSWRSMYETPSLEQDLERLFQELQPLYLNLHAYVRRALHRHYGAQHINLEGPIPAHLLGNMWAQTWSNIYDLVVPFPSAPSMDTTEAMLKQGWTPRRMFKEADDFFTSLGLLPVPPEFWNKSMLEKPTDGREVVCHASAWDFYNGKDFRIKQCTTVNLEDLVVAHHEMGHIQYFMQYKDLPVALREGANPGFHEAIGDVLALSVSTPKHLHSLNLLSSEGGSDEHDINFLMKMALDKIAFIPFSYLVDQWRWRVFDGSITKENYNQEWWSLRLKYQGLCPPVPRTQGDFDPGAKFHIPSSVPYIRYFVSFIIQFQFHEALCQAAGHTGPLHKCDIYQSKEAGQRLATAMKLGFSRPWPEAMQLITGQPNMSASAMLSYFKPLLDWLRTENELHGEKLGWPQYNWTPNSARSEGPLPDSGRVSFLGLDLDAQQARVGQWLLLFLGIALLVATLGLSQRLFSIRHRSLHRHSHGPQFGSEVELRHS

Consider `CC[C@@H](C)[C@@H]1NC(=O)[C@@H]2CCCN2C(=O)[C@H](Cc2ccc(O)cc2)NC(=O)[C@H](CC(N)=O)NC(=O)[C@H](Cc2ccccc2)NC(=O)[C@@H]2CCCN2C(=O)[C@H](CC(C)C)NC(=O)[C@@H]2CCCN2C1=O`, for which, in the experiment on Human alphaherpesvirus 2, the result was inactive.

Turning to `COc1cc(/C=C/C(=O)O[C@H]2[C@H](O[C@@H]3O[C@@H](C)[C@H](O)[C@@H](O)[C@H]3O)[C@H]3O[C@@H](c4ccc(O)c(O)c4)CO[C@@H]3O[C@@H]2CO)ccc1O`, in the experiment with Human alphaherpesvirus 2, the outcome was inactive. Moreover, the inhibition amounted to 99.8% in experiment [1] and 67.5% in experiment [2].

As for `C[C@@H]1O[C@@H](O[C@@H]2[C@H]3O[C@@H](c4ccc(O)c(O)c4)CO[C@@H]3O[C@H](CO)[C@H]2OC(=O)/C=C/c2ccc(O)c(O)c2)[C@H](O)[C@H](O)[C@H]1O`, in the experiment on Human alphaherpesvirus 2, the outcome was inactive. The inhibition in experiment [1] worked out at 99.7%; in experiment [2] it was 75.5%.

As for `C[C@@H]1O[C@@H](O[C@H]2[C@H](O)[C@@H](COC(=O)/C=C/c3ccc(O)c(O)c3)O[C@H]3OC[C@H](c4ccc(O)c(O)c4)O[C@@H]32)[C@H](O)[C@H](O)[C@H]1O`, the outcome in the experiment on Human alphaherpesvirus 2 was inactive. Besides, the figures for the inhibition in experiment [1] and in experiment [2] were 99.3% and 71.4%, respectively.

Consider `CC(C)[C@@H]1NC(=O)[C@@H]2CCCN2C(=O)[C@H](Cc2ccccc2)NC(=O)CNC(=O)[C@H](C)NC(=O)[C@H](C)NC(=O)[C@H](Cc2ccccc2)NC(=O)[C@H](Cc2ccccc2)NC1=O` (cyclo(AAGFPVFF)), for which the result with Human alphaherpesvirus 2 was inactive.

With `CC(C)C[C@@H]1NC(=O)[C@H](C(C)C)NC(=O)[C@@H]2CCCN2C(=O)[C@H](Cc2ccccc2)NC(=O)[C@H](C)NC(=O)[C@H](C(C)C)NC(=O)[C@@H]2CCCN2C(=O)[C@H](Cc2ccc(O)cc2)NC1=O` (cyclo(AFPVLYPV)), in the experiment with Human alphaherpesvirus 2, the result was inactive.

As for `CC(C)C[C@@H]1NC(=O)[C@H](Cc2ccc(O)cc2)NC(=O)[C@@H]2CCCN2C(=O)[C@H](C(C)C)NC(=O)[C@H](C)NC(=O)[C@H](Cc2ccccc2)NC(=O)[C@@H]2CCCN2C(=O)[C@H](C(C)C)NC1=O` [MICROTOENIN A] (cyclo(AVPYLVPF)), the 50% inhibitory concentration (IC50) in experiment [3], in experiment [4] and in experiment [5] was greater than 100 mg/L each time.

Turning to `CC(C)[C@@H]1NC(=O)[C@H](Cc2ccccc2)NC(=O)[C@H](Cc2ccccc2)NC(=O)[C@H](C)NC(=O)[C@H](C)NC(=O)CNC(=O)[C@H](Cc2ccccc2)NC(=O)[C@@H]2CCCN2C1=O` [MICROTOENIN B] (cyclo(AAFFVPFG)), the half-inhibitory concentration (IC50) in experiment [3], in experiment [4] and in experiment [5] was greater than 100 mg/L each time.

With `CC[C@H](C)[C@@H]1NC(=O)[C@@H]2CCCN2C(=O)[C@H](CC(C)C)NC(=O)[C@@H]2CCCN2C(=O)[C@H](Cc2ccccc2)NC(=O)[C@H](CC(N)=O)NC(=O)[C@H](Cc2ccc(O)cc2)NC(=O)[C@@H]2CCCN2C1=O` [MICROTOENIN C] (cyclo(FPLPIPYN)), the IC50 in experiment [3], in experiment [4] and in experiment [5] was greater than 100 mg/L throughout.

Broadly, the inhibition is how much of the control response was suppressed. Broadly, the IC50 is the concentration that inhibits the measured activity by half.
